Several values for one entry are separate records, joined by “and”; a condition that tells them apart may be missing. Equal entries are not always repeated. Screen size: about 360,000 compounds; about 5,400 (1.5%) were called active. Shown is part of a subset that was picked to be rich in actives. Values without a mark were called inactive.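 Rule for the calls: active = inhibition above a per-plate cutoff, the mean inhibition of test compounds on that plate plus 3 SD (cut at about 49% in these data); inactive = the rest.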
Biological target: Trace amine-associated receptor 1 (Homo sapiens) (UniProt Q96RJ0)
Assay: blockers of beta-PEA-driven TAAR1 calcium signal – Fluo-8 calcium fluorescence, CHO RD-HGA16 cells, primary screen (AID 624466);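 note: 0% = DMSO plus EC80 beta-PEA response and 100% = DMSO alone without agonist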
Conditions: CHO RD-HGA16 TAAR1, Fluo-8 calcium fluorescence, antagonist; at 3 µM; hits give high values
Summary of the method: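 test system = CHO RD-HGA16 cells bearing hTAAR1 | replication = singlicate | controls = DMSO-only wells and EC80 β-PEA-stimulated wells | reagent = EC80 β-phenethylamine stimulus | read-out basis = percent inhibition of PEA-evoked calcium signal, max/basal emission ratio | schedule = seeding 17-24 h prior, 75-min 37 °C, 30-min RT dye loading | signal = kinetic Fluo-8 calcium fluorescence measurement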

Trace amine-associated receptor 1 (Homo sapiens), sequence (Q96RJ0 whole entry, looked up): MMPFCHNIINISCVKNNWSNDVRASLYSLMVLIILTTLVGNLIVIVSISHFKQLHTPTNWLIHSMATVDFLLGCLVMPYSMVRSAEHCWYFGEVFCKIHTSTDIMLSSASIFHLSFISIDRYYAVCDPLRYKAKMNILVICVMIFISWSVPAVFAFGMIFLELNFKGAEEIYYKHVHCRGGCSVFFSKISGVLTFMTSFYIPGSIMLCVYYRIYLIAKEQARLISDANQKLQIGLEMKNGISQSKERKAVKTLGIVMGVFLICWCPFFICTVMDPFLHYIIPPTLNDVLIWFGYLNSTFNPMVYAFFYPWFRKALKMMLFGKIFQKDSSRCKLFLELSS

Point of comparison: `CC[C@H](C)[C@H]1CNC(=O)C(=O)N1CC1CCN(CCc2ccc(OC)c(OC)c2)CC1`, inhibition 9.23%. Against it:
- COC(=O)C1(C(=O)OC)C[C@H](c2ccccc2)N(Cc2ccccc2OC)[C@@H]1c1ccccc1 — lower, -23.2%
- Cc1noc(C)c1NC(=O)Nc1ccc2c(c1)C(=O)N([C@H](C)CO)C[C@H](C)[C@H](CN(C)Cc1ccncc1)OCCCC[C@@H](C)O2 — lower, 8.35%
- CCCCCCc1cc2cc(-c3nnc(-c4cccc(OC)c4)o3)c(=O)oc2cc1O — higher, 15.5%
- Nc1[nH]c(C(=O)c2ccccc2)c(-c2ccncc2)c1C(=O)NCc1cccc2ccccc12 — higher, 36.1%
- NC(=O)c1ncn([C@@H]2O[C@H](C(=O)O)[C@@H](O)[C@H]2O)n1 — lower, -11.9%
- COc1cccc(CNC(=O)[C@H]2CCCN2C(=O)[C@H]2CCCN2C(=O)c2ccc(F)cc2)c1 — lower, -14.1%
- COc1cc(C(C(=O)NC2CCCC2)N(Cc2ccccc2)C(=O)c2snc(C(N)=O)c2N)ccc1O (stereo not drawn) — higher, 23.1%
- NC(=O)c1nsc(C(=O)N(CC(=O)NCc2ccc(F)cc2)Cc2ccco2)c1N — higher, 10.2%
- COc1ccc2nc3n(c(=O)c2c1)-c1ccc(Cl)cc1C(=O)NC3Cc1ccccc1 (stereo not drawn) — higher, 25.3%
- CCC(C(=O)OCC(=O)Nc1c(Cl)cc(Cl)cc1Cl)c1ccccc1 (stereo not drawn) — higher, 15.1%
- CCC(C(=O)OCC(=O)Nc1ccccc1-c1ccccc1)c1ccccc1 (stereo not drawn) — higher, 36.7%
- O=C1Nc2c(Br)cc(Br)cc2C1(O)N1CCOCC1 (stereo not drawn) — lower, 1.94%
- COc1ccc(-c2cc3nc(C)c(CCC(=O)NC(C)CCc4ccco4)c(C)n3n2)c(OC)c1 (stereo not drawn) — lower, 8.4%
- COc1ccc2[nH]c3c(c2c1)CCN1C(=O)C(CC(=O)NCCc2ccccn2)C[C@H](C(=O)N2CCOCC2)[C@@]31C (stereo partly drawn) — lower, 3.09%
- CCN1C(=O)N[C@@H]2C[C@H](C(=O)N3CCCC3)[C@H](C)[C@H](c3ccccc3)C[C@@H]21 — lower, 6%
- Cc1ccc(C)c(S(=O)(=O)N2CCN(CC(=O)Nc3ccc([N+](=O)[O-])cc3)CC2)c1 — higher, 28.5%
- Cc1ccc(C)c(S(=O)(=O)n2cnc3ccccc32)c1 — lower, -29.5%
- COc1ccc(NC(=O)N(C)C[C@@H]2OCCCC[C@@H](C)Oc3ccc(NC(=O)NC4CCCCC4)cc3C(=O)N([C@H](C)CO)C[C@@H]2C)cc1 — lower, 2.84%

For `COc1ccc(CNC(=O)C(c2ccc(O)cc2)N(Cc2ccco2)C(=O)c2snc(C(N)=O)c2N)cc1` (stereo not drawn), the inhibition was 65% (active).
`CCC(C(=O)OCC(=O)Nc1ccc(C(=O)Nc2ccc(OC)cc2)cc1)c1ccccc1` (stereo not drawn) was tested, and the inhibition was 65.6% (active).
With `Cc1ccc(C)c(S(=O)(=O)N2CCN(c3ncnc4sccc34)CC2)c1` the inhibition was 65.3% (active).
For `CCO/C([O-])=N/c1c[n+](N2CCOCC2)no1`, the inhibition was -14.5% and -7.68%.

From PubChem BioAssay AID624466 (The Scripps Research Institute Molecular Screening Center, 2012)
